{"source": "ChEMBL document CHEMBL2321786", "about": "“Paclitaxel is an inhibitor and its boron dipyrromethene derivative is a fluorescent recognition agent for botulinum neurotoxin subtype A” (J Med Chem, 2013)", "key": {"[1]": {"target": "Botulinum neurotoxin type A (Clostridium botulinum) (UniProt P0DPI0)", "sequence (P0DPI0 2-448 limits assumed)": "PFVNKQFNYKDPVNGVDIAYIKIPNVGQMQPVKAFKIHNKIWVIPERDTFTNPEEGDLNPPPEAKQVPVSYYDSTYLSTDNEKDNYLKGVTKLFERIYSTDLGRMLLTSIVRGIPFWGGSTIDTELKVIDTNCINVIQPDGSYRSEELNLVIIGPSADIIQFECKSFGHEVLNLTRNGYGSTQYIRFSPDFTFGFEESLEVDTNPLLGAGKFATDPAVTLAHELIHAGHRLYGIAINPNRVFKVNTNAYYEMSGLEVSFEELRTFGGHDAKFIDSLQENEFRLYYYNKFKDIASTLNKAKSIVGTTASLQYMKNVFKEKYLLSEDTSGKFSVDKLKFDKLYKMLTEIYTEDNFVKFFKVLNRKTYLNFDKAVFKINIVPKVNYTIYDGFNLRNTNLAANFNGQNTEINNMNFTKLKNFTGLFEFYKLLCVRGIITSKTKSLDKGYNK", "experiment": "Binding affinity to nonactivated whole Clostridium botulinum biotinylated neurotoxin A in streptavidin-coated magnetic beads at 10 uM after 1 hr by fluorescence intensity assay relative to control"}, "[2]": {"target": "Botulinum neurotoxin type A (Clostridium botulinum) (UniProt P0DPI0)", "experiment": "Inhibition of Clostridium botulinum recombinant neurotoxin A light chain using SNAPtide as substrate at 10 uM after 1 hr by FRET assay relative to control", "outline": "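Single-point FRET at 10 μM ligand: 10 nM light chain, 8 μM SNAPtide, pH 8.2, 37 °C, 1 h incubation, triplicate. Cleavage read at ex 490/em 523 nm. Percent inhibition calculated against uninhibited cleavage at the same substrate and enzyme levels.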"}, "[3]": {"target": "Botulinum neurotoxin type A (Clostridium botulinum) (UniProt P0DPI0)", "experiment": "Binding affinity to nonactivated whole Clostridium botulinum biotinylated neurotoxin A in streptavidin-coated magnetic beads using [14C] labeled compound at 10 uM relative to control"}, "[4]": {"target": "Botulinum neurotoxin type A (Clostridium botulinum) (UniProt P0DPI0)", "experiment": "Binding affinity to nonactivated whole Clostridium botulinum biotinylated neurotoxin A in streptavidin-coated magnetic beads using [14C] labeled compound at 50 uM relative to control"}, "[5]": {"target": "Botulinum neurotoxin type A (Clostridium botulinum) (UniProt P0DPI0)", "experiment": "Binding affinity to nonactivated whole Clostridium botulinum biotinylated neurotoxin A in streptavidin-coated magnetic beads using [14C] labeled compound at 25 uM relative to control"}, "[6]": {"target": "Botulinum neurotoxin type A (Clostridium botulinum) (UniProt P0DPI0)", "experiment": "Binding affinity to Clostridium botulinum recombinant biotinylated neurotoxin A light chain incubated for 15 mins by scintillation proximity assay", "outline": "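Scintillation proximity binding: [3H]paclitaxel at each concentration incubated with 7 nM biotinylated light chain for 15 min at room temperature. Streptavidin-coated polyvinyltoluene SPA beads (2 mg/mL) then added. Run in triplicate, read at 1 h intervals by scintillation counting. Counts corrected for nonspecific binding/nonproximity effects.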"}, "[7]": {"target": "Botulinum neurotoxin type A (Clostridium botulinum, UniProt P0DPI0)", "sequence (P0DPI0 2-448 limits assumed)": "as above", "experiment": "Inhibition of Clostridium botulinum recombinant neurotoxin A light chain using SNAPtide as substrate after 1 hr by FRET assay", "outline": "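IC50 from a FRET dose-response: 10 nM light chain preincubated 30 min with inhibitor at 37 °C before adding SNAPtide (8 μM final). Fluorescence read at ex 490/em 523 nm and expressed relative to uninhibited cleavage. Triplicate wells with DMSO controls. IC50 from four-parameter nonlinear regression over two independent experiments.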"}}, "note": "Activity calls are given as the source filed them. The calls are words filed in the database; no cut-off is given here."}
{"molecule": "CC(=O)O[C@H]1C(=O)[C@]2(C)[C@@H](OC(=O)CCNC(=O)c3ccc(-c4c5cc(F)c(=O)cc-5oc5cc(O)c(F)cc45)c(C(=O)O)c3)C[C@H]3OC[C@@]3(OC(C)=O)[C@H]2[C@H](OC(=O)c2ccccc2)[C@]2(O)C[C@H](OC(=O)[C@H](O)[C@@H](NC(=O)c3ccccc3)c3ccccc3)C(C)=C1C2(C)C", "values": [{"measurement": "Activity", "setting": "[1]", "result": 4, "unit": "%"}]}
{"molecule": "CC[C@@]1([C@@H]2O[C@@H]([C@H]3O[C@@](O)(CO)[C@H](C)C[C@@H]3C)C[C@@H]2C)CC[C@H]([C@]2(C)CC[C@]3(C[C@H](O)[C@@H](C)[C@@H]([C@@H](C)[C@@H](OC)[C@H](C)C(=O)O)O3)O2)O1", "values": [{"measurement": "inhibition", "setting": "[2]", "result": 38, "unit": "%"}]}
{"molecule": "OCC1(O)OC[C@@H](O)[C@@H](O)[C@@H]1O", "note": "(stereo partly drawn)", "values": [{"measurement": "Activity", "setting": "[3]", "result": 5, "unit": "%"}, {"measurement": "inhibition", "setting": "[2]", "result": 0, "unit": "%"}]}
{"molecule": "Nc1nc(N)c2nc(CNc3ccc(C(=O)N[C@@H](CCC(=O)O)C(=O)O)cc3)cnc2n1", "values": [{"measurement": "inhibition", "setting": "[2]", "result": 11, "unit": "%"}]}
{"molecule": "CC(=O)O[C@H]1C(=O)[C@@]2(C)[C@H]([C@H](OC(=O)c3ccccc3)[C@]3(O)C[C@H](OC(=O)[C@H](O)[C@@H](NC(=O)c4ccccc4)c4ccccc4)C(C)=C1C3(C)C)[C@]1(OC(C)=O)CO[C@@H]1C[C@@H]2O", "note": "[PACLITAXEL]", "values": [{"measurement": "Activity", "setting": "[4]", "result": 7, "unit": "%"}, {"measurement": "Activity", "setting": "[5]", "result": 7, "unit": "%"}, {"measurement": "Activity", "setting": "[6]", "result": "Active"}, {"measurement": "IC50", "setting": "[7]", "result": 5.2, "unit": "µM"}, {"measurement": "inhibition", "setting": "[2]", "result": 85, "unit": "%"}]}
{"molecule": "N[C@@H](CCCc1c(CC[C@H](N)C(=O)O)c[n+](CCCC[C@H](N)C(=O)O)cc1CC[C@H](N)C(=O)O)C(=O)[O-]", "values": [{"measurement": "inhibition", "setting": "[2]", "result": 25, "unit": "%"}]}
{"molecule": "CC(=O)O[C@H]1C(=O)[C@@]2(C)[C@H]([C@H](OC(=O)c3ccccc3)[C@]3(O)C[C@H](OC(=O)[C@H](O)[C@@H](NC(=O)CCC4=[N+]5C(C=C4)Cc4ccc(/C=C/c6ccccc6)n4[B-]5(F)F)c4ccccc4)C(C)=C1C3(C)C)[C@]1(OC(C)=O)CO[C@@H]1C[C@@H]2O", "note": "(stereo partly drawn)", "values": [{"measurement": "Activity", "setting": "[1]", "result": 46, "unit": "%"}]}
{"molecule": "CC(=O)O[C@H]1C(=O)[C@@]2(C)[C@H]([C@H](OC(=O)c3ccccc3)[C@]3(O)C[C@H](OC(=O)[C@H](O)[C@@H](NC(=O)CCC4=[N+]5C(C=C4)Cc4c(C)cc(C)n4[B-]5(F)F)c4ccccc4)C(C)=C1C3(C)C)[C@]1(OC(C)=O)CO[C@@H]1C[C@@H]2O", "note": "(stereo partly drawn)", "values": [{"measurement": "Activity", "setting": "[1]", "result": 22, "unit": "%"}]}
